Reference: ChEMBL document CHEMBL1909611, “Identification and SAR of selective inducible nitric oxide synthase (iNOS) dimerization inhibitors” (Bioorg Med Chem Lett, 2011)

Legend:
Type in all cases: cell-based
Nitric oxide synthase 1 [1] = target: T1, Nitric oxide synthase 1 (Homo sapiens, UniProt P29475); experiment: Inhibition of human nNOS expressed in HEK293 cells assessed as inhibition ionomycin-induced nitric oxide production incubated for 24 hrs measured after 18 hrs of ionomycin challenge by 2,3-diaminonaphthalene assay
How it was run: (§1)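 Transiently transfected cells plated at 5e5 cells/ml; compounds added immediately by pin transfer. Incubated 24 h with compound, then activated by ionophore (0.8 µM final). Fluorescence (ex 360/em 425 nm) read after raising pH with NaOH (0.12 N final). Values are mean of three experiments with SD. At 100 µM, <50% inhibition is reported as >100.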

Nitric oxide synthase 3 = target: T2, Nitric oxide synthase 3 (Homo sapiens, UniProt P29474); experiment: Inhibition of human eNOS expressed in HEK293 cells assessed as inhibition A23187-induced nitric oxide production incubated for 24 hrs measured after 18 hrs of A23187 challenge by 2,3-diaminonaphthalene assay; how it was run: as §1
T2 sequence (P29474 whole entry): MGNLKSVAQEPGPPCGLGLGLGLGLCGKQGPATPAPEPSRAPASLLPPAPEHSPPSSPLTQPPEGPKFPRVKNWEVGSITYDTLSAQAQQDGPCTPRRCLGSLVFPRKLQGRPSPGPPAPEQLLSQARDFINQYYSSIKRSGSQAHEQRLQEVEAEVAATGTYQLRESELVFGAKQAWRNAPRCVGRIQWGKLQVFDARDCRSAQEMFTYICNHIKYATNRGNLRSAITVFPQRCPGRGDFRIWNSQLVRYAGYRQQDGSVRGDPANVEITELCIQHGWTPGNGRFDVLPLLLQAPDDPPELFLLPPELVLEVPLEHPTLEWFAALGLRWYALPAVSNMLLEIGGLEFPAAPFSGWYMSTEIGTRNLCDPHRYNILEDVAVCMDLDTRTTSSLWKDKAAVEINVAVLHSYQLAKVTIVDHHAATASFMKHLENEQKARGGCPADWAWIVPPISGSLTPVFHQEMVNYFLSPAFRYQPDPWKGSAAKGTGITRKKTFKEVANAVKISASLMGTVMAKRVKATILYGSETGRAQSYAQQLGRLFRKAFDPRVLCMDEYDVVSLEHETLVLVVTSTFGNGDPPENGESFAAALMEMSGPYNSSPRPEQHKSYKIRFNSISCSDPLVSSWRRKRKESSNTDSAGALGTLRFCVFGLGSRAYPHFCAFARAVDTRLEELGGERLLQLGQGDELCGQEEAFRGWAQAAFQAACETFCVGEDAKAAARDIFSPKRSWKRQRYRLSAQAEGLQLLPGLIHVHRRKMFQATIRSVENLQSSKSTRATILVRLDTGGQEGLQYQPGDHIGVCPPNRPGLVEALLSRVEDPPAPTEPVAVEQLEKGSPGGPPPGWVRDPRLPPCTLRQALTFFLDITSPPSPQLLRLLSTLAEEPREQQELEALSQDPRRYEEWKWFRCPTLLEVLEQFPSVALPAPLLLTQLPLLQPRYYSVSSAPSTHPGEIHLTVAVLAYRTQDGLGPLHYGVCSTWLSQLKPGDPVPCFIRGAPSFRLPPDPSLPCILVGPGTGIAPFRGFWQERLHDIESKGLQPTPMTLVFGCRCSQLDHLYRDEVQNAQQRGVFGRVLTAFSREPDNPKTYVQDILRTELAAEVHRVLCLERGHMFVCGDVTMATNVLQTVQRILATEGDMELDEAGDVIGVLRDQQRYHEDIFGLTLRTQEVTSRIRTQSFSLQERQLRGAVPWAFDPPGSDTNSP

[2] = target: T3, Nitric oxide synthase 3 (Homo sapiens) (UniProt P29474); experiment: Inhibition of human eNOS expressed in HEK293 cells assessed as inhibition A23187-induced nitric oxide production at 100 uM incubated for 24 hrs measured after 18 hrs of A23187 challenge by 2,3-diaminonaphthalene assay; how it was run: as §1
T3 sequence (whole entry): T2 sequence (P29474 whole entry)

[3] = target: T4, Nitric oxide synthase, inducible (Homo sapiens, UniProt P35228); experiment: Inhibition of human iNOS expressed in human HEK293 cells assessed as nitrite accumulation after 18 hrs by 2,3-diaminonapthalene assay
How it was run: as §1, with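 “18” for “24”, “for nitrite accumulation.” for “with compound, then activated by ionophore (0.8 µM final).”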

[4] = target: T4, Nitric oxide synthase, inducible; experiment: Inhibition of human iNOS expressed in human HEK293 cells assessed as nitrite accumulation at 100 uM after 18 hrs by 2,3-diaminonapthalene assay
How it was run: as §1, with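 “18” for “24”, “for nitrite accumulation.” for “with compound, then activated by ionophore (0.8 µM final).”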

Nitric oxide synthase 1 [5] = target: T1, Nitric oxide synthase 1; experiment: Inhibition of human nNOS expressed in HEK293 cells assessed as inhibition ionomycin-induced nitric oxide production at 100 uM incubated for 24 hrs measured after 18 hrs of ionomycin challenge by 2,3-diaminonaphthalene assay; how it was run: as §1

T4 sequence (P35228 whole entry): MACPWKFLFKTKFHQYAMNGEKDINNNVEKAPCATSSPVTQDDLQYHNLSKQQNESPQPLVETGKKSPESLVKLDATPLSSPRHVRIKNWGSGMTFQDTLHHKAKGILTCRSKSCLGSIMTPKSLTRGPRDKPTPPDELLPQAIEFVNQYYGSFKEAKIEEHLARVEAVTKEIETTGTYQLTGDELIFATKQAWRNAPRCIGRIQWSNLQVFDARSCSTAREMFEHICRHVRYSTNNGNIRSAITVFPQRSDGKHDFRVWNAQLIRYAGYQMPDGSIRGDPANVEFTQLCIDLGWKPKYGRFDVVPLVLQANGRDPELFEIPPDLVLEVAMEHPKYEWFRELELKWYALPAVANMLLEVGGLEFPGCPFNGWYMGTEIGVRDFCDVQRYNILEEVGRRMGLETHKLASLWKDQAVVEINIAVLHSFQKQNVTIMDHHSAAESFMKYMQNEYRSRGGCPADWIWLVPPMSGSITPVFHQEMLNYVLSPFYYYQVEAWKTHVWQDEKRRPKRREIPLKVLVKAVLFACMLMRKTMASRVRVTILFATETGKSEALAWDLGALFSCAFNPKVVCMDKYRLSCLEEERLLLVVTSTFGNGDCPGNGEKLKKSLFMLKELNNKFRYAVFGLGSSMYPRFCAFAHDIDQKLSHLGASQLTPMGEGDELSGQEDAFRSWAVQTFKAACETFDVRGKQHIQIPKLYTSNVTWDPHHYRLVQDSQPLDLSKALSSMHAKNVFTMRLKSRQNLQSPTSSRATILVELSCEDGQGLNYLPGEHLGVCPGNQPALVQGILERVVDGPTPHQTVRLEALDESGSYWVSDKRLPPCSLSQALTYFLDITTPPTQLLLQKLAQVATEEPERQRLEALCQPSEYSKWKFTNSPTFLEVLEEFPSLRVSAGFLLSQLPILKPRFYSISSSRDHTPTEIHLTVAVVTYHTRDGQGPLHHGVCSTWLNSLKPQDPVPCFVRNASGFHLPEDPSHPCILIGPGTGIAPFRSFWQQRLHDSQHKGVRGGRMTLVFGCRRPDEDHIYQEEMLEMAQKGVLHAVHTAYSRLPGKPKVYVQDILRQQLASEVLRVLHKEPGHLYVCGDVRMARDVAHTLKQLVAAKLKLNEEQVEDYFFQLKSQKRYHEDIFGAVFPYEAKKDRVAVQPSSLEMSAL
T1 sequence (P29475 whole entry): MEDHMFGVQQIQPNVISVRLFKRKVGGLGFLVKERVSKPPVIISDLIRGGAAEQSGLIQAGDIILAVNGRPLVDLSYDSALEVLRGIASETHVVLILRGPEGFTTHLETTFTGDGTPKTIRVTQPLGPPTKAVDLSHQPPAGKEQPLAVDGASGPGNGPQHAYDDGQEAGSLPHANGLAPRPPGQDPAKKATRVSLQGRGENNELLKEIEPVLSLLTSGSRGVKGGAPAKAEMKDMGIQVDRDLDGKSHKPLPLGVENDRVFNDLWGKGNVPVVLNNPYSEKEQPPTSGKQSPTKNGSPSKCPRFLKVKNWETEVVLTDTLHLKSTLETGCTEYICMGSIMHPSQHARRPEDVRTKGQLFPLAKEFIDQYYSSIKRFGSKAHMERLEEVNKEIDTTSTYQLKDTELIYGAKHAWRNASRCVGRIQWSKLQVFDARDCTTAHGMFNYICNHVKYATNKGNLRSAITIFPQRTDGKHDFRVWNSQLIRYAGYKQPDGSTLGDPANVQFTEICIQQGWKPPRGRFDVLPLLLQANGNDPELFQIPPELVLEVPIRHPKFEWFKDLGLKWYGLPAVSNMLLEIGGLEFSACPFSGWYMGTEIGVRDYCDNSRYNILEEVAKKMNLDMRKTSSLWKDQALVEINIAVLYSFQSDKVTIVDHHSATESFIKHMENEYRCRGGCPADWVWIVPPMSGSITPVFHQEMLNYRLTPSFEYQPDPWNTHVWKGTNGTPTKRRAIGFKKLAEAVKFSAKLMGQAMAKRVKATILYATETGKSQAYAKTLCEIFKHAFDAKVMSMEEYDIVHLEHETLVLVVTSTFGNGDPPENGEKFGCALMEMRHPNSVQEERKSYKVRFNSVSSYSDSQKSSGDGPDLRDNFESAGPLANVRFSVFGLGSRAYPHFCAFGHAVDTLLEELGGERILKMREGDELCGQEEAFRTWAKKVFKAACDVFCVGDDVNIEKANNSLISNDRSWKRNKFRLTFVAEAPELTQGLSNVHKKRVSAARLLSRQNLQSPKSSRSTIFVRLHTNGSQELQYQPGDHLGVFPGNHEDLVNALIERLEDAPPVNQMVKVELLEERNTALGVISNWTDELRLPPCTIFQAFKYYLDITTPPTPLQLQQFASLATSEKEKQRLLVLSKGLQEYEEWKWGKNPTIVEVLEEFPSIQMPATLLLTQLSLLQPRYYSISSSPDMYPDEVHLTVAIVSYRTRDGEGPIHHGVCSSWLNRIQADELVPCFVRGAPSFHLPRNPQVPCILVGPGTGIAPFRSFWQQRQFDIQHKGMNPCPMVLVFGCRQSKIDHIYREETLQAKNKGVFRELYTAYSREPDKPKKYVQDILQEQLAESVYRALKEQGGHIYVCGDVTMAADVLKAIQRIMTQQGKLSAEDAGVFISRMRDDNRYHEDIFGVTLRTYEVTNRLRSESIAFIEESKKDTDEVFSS

SMILES | EC50 (Nitric oxide synthase 1 [1]) | EC50 (Nitric oxide synthase 3) | inhibition [2] | EC50 [3] | inhibition [4] | inhibition (Nitric oxide synthase 1 [5])
c1cncc(CN(CCCNCc2ccc3c(c2)OCO3)c2nc(-n3ccnc3)ns2)c1 | 0.48 µM | > 100 µM | < 50% | 0.005 µM |  | 
Cc1cc(C(=O)NCCN(C)Cc2ccc3c(c2)OCO3)nc(-n2ccnc2)n1 | > 100 µM | > 100 µM | < 50% | > 100 µM | < 50% | < 50%
CN(CCCNC(=O)c1ccc2c(c1)OCO2)c1nc(-n2ccnc2)ns1 | > 100 µM | > 100 µM | < 50% | 6.3 µM |  | < 50%
Cc1cc(C2CCCN2CC(=O)NCc2ccc3c(c2)OCO3)nc(-n2ccnc2)n1 (centres undefined) | 9.5 µM | > 100 µM | < 50% | 0.036 µM |  | 
CN(CCCNCc1ccc2[nH]ccc2c1)c1nc(-n2ccnc2)ns1 | > 100 µM | > 100 µM | < 50% | > 100 µM | < 50% | < 50%
c1coc(CN(CCCNCc2ccc3c(c2)OCO3)c2nc(-n3ccnc3)ns2)c1 | 2.1 µM | > 100 µM | < 50% | 0.014 µM |  | 
COc1ccc(CNCCCN(C)c2nc(-n3ccnc3)ns2)cc1 | > 100 µM | > 100 µM | < 50% | 0.36 µM |  | < 50%
Oc1ccc(CN(CCCNCc2ccc3c(c2)OCO3)c2nc(-n3ccnc3)ns2)cc1 | 11 µM | > 100 µM | < 50% | 0.042 µM |  | 
CNC(=O)CN(CCCNCc1ccc2c(c1)OCO2)c1nc(-n2ccnc2)ns1 | 7.2 µM | > 100 µM | < 50% | 0.059 µM |  | 
Cc1cc(C(C)NCCOCc2ccc3c(c2)OCO3)nc(-n2ccnc2)n1 (centres undefined) | > 100 µM | > 100 µM | < 50% | 0.29 µM |  | < 50%
NC(=O)CN(CCCNCc1ccc2c(c1)OCO2)c1nc(-n2ccnc2)ns1 | 11 µM | > 100 µM | < 50% | 0.081 µM |  | 
Cn1cnc(CN(CCCNCc2ccc3c(c2)OCO3)c2nc(-n3ccnc3)ns2)c1 | 18 µM | > 100 µM | < 50% | 0.071 µM |  | 
c1cn(-c2nsc(N(CCCNCc3ccc4c(c3)OCO4)C3CC3)n2)cn1 | 36 µM | > 100 µM | < 50% | 0.056 µM |  | 
CCOC(=O)CN(CCCNCc1ccc2c(c1)OCO2)c1nc(-n2ccnc2)ns1 | 7.6 µM | > 100 µM | < 50% | 0.034 µM |  | 
c1cn(-c2nsc(N(CCCNCc3ccc4c(c3)OCO4)Cc3nnn[nH]3)n2)cn1 | > 100 µM | > 100 µM | < 50% | 4 µM |  | < 50%
Cc1cc(C2CCCN2C(=O)CNCc2ccc3c(c2)OCO3)nc(-n2ccnc2)n1 (centres undefined) | 6.6 µM | > 100 µM | < 50% | 0.03 µM |  | 
CN(CCCNCc1ccc(F)c(F)c1)c1nc(-n2ccnc2)ns1 | > 100 µM | > 100 µM | < 50% | > 100 µM | < 50% | < 50%
CN(C)C(=O)CN(CCCNCc1ccc2c(c1)OCO2)c1nc(-n2ccnc2)ns1 | > 100 µM | > 100 µM | < 50% | 0.08 µM |  | < 50%
c1csc(CN(CCCNCc2ccc3c(c2)OCO3)c2nc(-n3ccnc3)ns2)c1 | 0.69 µM | > 100 µM | < 50% | 0.009 µM |  | 

SMILES | EC50 (Nitric oxide synthase 1 [1]) | EC50 (Nitric oxide synthase 3) | inhibition [2] | EC50 [3] | inhibition [4] | inhibition (Nitric oxide synthase 1 [5])
Cc1cc(C2CCCN2C(=O)NCCc2ccc3c(c2)OCO3)nc(-n2ccnc2)n1 (centres undefined) | 2.7 µM | > 100 µM | < 50% | 0.009 µM |  | 
Cc1cc(CNC(=O)NCCc2ccc3c(c2)OCO3)nc(-n2ccnc2)n1 | > 100 µM | > 100 µM | < 50% | 0.014 µM |  | < 50%
CN(CCCNCCc1ccc2c(c1)OCO2)c1nc(-n2ccnc2)ns1 | 47 µM | > 100 µM | < 50% | 0.23 µM |  | 
CN(CCCNCc1ccc2c(c1)OC(F)(F)O2)c1nc(-n2ccnc2)ns1 | > 100 µM | > 100 µM | < 50% | 8.9 µM |  | < 50%
N#CCN(CCCNCc1ccc2c(c1)OCO2)c1nc(-n2ccnc2)ns1 | 7.2 µM | > 100 µM | < 50% | 0.012 µM |  | 
Cc1cc(C2CCCN2CCN(C)Cc2ccc3c(c2)OCO3)nc(-n2ccnc2)n1 (centres undefined) | 3.9 µM | > 100 µM | < 50% | 0.004 µM |  | 
Cc1cc(C(C)NCCN(C)Cc2ccc3c(c2)OCO3)nc(-n2ccnc2)n1 (centres undefined) | 6 µM | > 100 µM | < 50% | 0.029 µM |  | 
CCCN(CCCNCc1ccc2c(c1)OCO2)c1nc(-n2ccnc2)ns1 | 2.3 µM | > 100 µM | < 50% | 0.009 µM |  | 
CN(CCCNCc1ccncc1)c1nc(-n2ccnc2)ns1 | > 100 µM | > 100 µM | < 50% | > 100 µM | < 50% | < 50%
CN(C)c1ccc(CN(CCCNCc2ccc3c(c2)OCO3)c2nc(-n3ccnc3)ns2)cc1 | 6.8 µM | > 100 µM | < 50% | 0.163 µM |  | 
CN(CCCNCc1ccc2c(c1)OCCO2)c1nc(-n2ccnc2)ns1 | 24 µM | > 100 µM | < 50% | 0.048 µM |  | 
c1cn(-c2nsc(N(CCCNCc3ccc4c(c3)OCO4)Cc3ccc4occc4c3)n2)cn1 | 7.9 µM | > 100 µM | < 50% | 0.09 µM |  | 
COc1ccc(CNCCCN(C)c2nc(-n3ccnc3)ns2)cc1OC | > 100 µM | > 100 µM | < 50% | 0.76 µM |  | < 50%
O=C(O)CN(CCCNCc1ccc2c(c1)OCO2)c1nc(-n2ccnc2)ns1 | > 100 µM | > 100 µM | < 50% | > 100 µM | < 50% | < 50%
c1cn(-c2nsc(N(CCCNCc3ccc4c(c3)OCO4)Cc3nccs3)n2)cn1 | 0.31 µM | > 100 µM | < 50% | 0.006 µM |  | 
Cc1cc(CCCCNCc2ccc3c(c2)OCO3)nc(-n2ccnc2)n1 | > 100 µM | > 100 µM | < 50% | 0.02 µM |  | < 50%
Cc1cc(-c2cccn2CCN(C)Cc2ccc3c(c2)OCO3)nc(-n2ccnc2)n1 | > 100 µM | > 100 µM | < 50% | 1.8 µM |  | < 50%
Cc1cc(CNC(=O)CNCc2ccc3c(c2)OCO3)nc(-n2ccnc2)n1 | > 100 µM | > 100 µM | < 50% | 0.293 µM |  | < 50%
